According to ChEMBL document CHEMBL1126770, “2,5-Dimethoxy congeners of (+)-and (-)-3-(3-hydroxyphenyl)-N-n- propylpiperidine” (1993):

How the values were obtained:
Rattus norvegicus [1] = test: DA2 antagonist activity was tested by the duration of onset of action of cardiovascular response at 10 ug/kg; assay type: functional, Heart
Outline: (§1)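 In anaesthetised Sprague-Dawley rats (urethane 900 mg/kg ip), cumulative iv doses at 0.48 log10 intervals were given via the femoral vein after ≥5 min of stable responses. Duration of hypotension and bradycardia (min) was taken from femoral arterial pressure and pulse-triggered heart rate recordings. Three rats per compound; mean ± SD.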

Rattus norvegicus [2] = test: DA2 antagonist activity was tested by the duration of onset of action of cardiovascular response at 100 ug/kg; assay type: functional, Heart; outline: as §1
Rattus norvegicus [3] = test: DA2 antagonist activity was tested by the duration of onset of action of cardiovascular response at 30 ug/kg; assay type: functional, Heart; outline: as §1
Rattus norvegicus [4] = test: DA2 antagonist activity was tested by its ability to decrease the heart rate in anesthetized rat at 10 ug/kg; assay type: functional
Outline: (§2)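 Urethane-anaesthetised (900 mg/kg ip) Sprague-Dawley rats received iv cumulative doses via the femoral vein, at 0.48 log10 steps once responses had been stable ≥5 min. Heart rate came from a cardiotachometer triggered by the femoral arterial pulse, as decrease in beats/min. n = 3 rats per compound; mean ± SD.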

Rattus norvegicus [5] = test: DA2 antagonist activity was tested by its ability to decrease the heart rate in anesthetized rat at 100 ug/kg; assay type: functional; outline: as §2
Rattus norvegicus [6] = test: DA2 antagonist activity was tested by its ability to decrease the heart rate in anesthetized rat at 30 ug/kg; assay type: functional; outline: as §2
Rattus norvegicus [7] = test: DA2 antagonist activity was tested by its ability to decrease the arterial pressure in anesthetized rat at 100 ug/kg; assay type: functional, Artery
Outline: (§3)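 Sprague-Dawley rats under urethane anaesthesia (900 mg/kg ip), with a femoral vein cannula for drug. Compound given iv as cumulative doses spaced 0.48 log10 units apart, each after responses had been stable ≥5 min. Mean arterial pressure was recorded from the femoral artery via a transducer, as decrease in mmHg. Three rats per compound; mean ± SD.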

Rattus norvegicus [8] = test: DA2 antagonist activity was tested by its ability to decrease the arterial pressure in anesthetized rat at 30 ug/kg; assay type: functional, Artery; outline: as §3
Rattus norvegicus [9] = test: DA2 antagonist activity was tested by its ability to decrease the arterial pressure in anesthetized rat at 10 ug/kg; assay type: functional, Artery; outline: as §3
Rattus norvegicus [10] = test: DA2 antagonist activity was tested by the duration of onset of action of cardiovascular response at 1000 ug/kg; assay type: functional, Heart; outline: as §1
Rattus norvegicus [11] = test: DA2 antagonist activity was tested by the duration of onset of action of cardiovascular response at 3000 ug/kg; assay type: functional, Heart; outline: as §1
Rattus norvegicus [12] = test: DA2 antagonist activity was tested by the duration of onset of action of cardiovascular response at 300 ug/kg; assay type: functional, Heart; outline: as §1
Rattus norvegicus [13] = test: DA2 antagonist activity was tested by its to decrease the heart rate in anesthetized rat at 1000 ug/kg; assay type: functional; outline: as §2
Rattus norvegicus [14] = test: DA2 antagonist activity was tested by its to decrease the heart rate in anesthetized rat at 300 ug/kg; assay type: functional; outline: as §2
Rattus norvegicus [15] = test: DA2 antagonist activity was tested by its to decrease the heart rate in anesthetized rat at 3000 ug/kg; assay type: functional; outline: as §2
Rattus norvegicus [16] = test: DA2 antagonist activity was tested by its ability to decrease the arterial pressure in anesthetized rat at 300 ug/kg; assay type: functional, Artery; outline: as §3
Rattus norvegicus [17] = test: DA2 antagonist activity was tested by its ability to decrease the arterial pressure in anesthetized rat at 3000 ug/kg; assay type: functional, Artery; outline: as §3
Rattus norvegicus [18] = test: DA2 antagonist activity was tested by the duration of onset of action of cardiovascular response at 1000 ug/kg; Insufficient sample for statistical treatment; assay type: functional, Heart
Rattus norvegicus [19] = test: DA2 antagonist activity was tested by its ability to decrease the heart rate in anesthetized rat at 1000 ug/kg; assay type: functional; outline: as §2
Rattus norvegicus [20] = test: DA2 antagonist activity was tested by its ability to decrease the heart rate in anesthetized rat at 300 ug/kg; assay type: functional; outline: as §2
Rattus norvegicus [21] = test: DA2 antagonist activity was tested by its ability to decrease the heart rate in anesthetized rat at 3000 ug/kg; assay type: functional; outline: as §2
Rattus norvegicus [22] = test: DA2 antagonist activity was tested by its ability to decrease the arterial pressure in anesthetized rat at […] ug/kg; assay type: functional, Artery; outline: as §3

## CCCN1CCC[C@H](c2cccc(O)c2)C1
Rattus norvegicus [1]
  Duration of action: 6 min
Rattus norvegicus [2]
  Duration of action: 14 min
Rattus norvegicus [3]
  Duration of action: 10 min
Rattus norvegicus [4]
  Decrease in heart rate: 13 beats min-1
Rattus norvegicus [5]
  Decrease in heart rate: 44 beats min-1
Rattus norvegicus [6]
  Decrease in heart rate: 37 beats min-1
Rattus norvegicus [7]
  Decrease in pressure: 23 mmHg
Rattus norvegicus [8]
  Decrease in pressure: 16 mmHg
Rattus norvegicus [9]
  Decrease in pressure: 5 mmHg

## CCCN1CCCC(c2cc(OC)ccc2OC)C1 (racemic)
Rattus norvegicus [10]
  Duration of action: 8 min
Rattus norvegicus [11]
  Duration of action: 13 min
Rattus norvegicus [12]
  Duration of action: 5 min
Rattus norvegicus [13]
  Decrease in heart rate: 35 beats min-1
Rattus norvegicus [14]
  Decrease in heart rate: 17 beats min-1
Rattus norvegicus [15]
  Decrease in heart rate: 45 beats min-1
Rattus norvegicus [16]
  Decrease in pressure: 10 mmHg
Rattus norvegicus [17]
  Decrease in pressure: 23 mmHg

## CCCN1CCCC(c2cc(OC)ccc2OC)C1 (single isomer, unassigned; (+))
Rattus norvegicus [18]
  Duration of action: 18 min
Rattus norvegicus [19]
  Decrease in heart rate: 30 beats min-1

## CCCN1CCCC(c2cc(OC)ccc2OC)C1 (single isomer, unassigned; (-))
Rattus norvegicus [10]
  Duration of action: 5 min
Rattus norvegicus [11]
  Duration of action: 10 min
Rattus norvegicus [12]
  Duration of action: 2 min
Rattus norvegicus [19]
  Decrease in heart rate: 40 beats min-1
Rattus norvegicus [20]
  Decrease in heart rate: 10 beats min-1
Rattus norvegicus [21]
  Decrease in heart rate: 45 beats min-1
Rattus norvegicus [16]
  Decrease in pressure: 15 mmHg
Rattus norvegicus [22]
  Decrease in pressure: 27 mmHg
